The record followed here is PMC6745485 (Heliyon, 2019).

“And” between values parts separate entries of the source, which are not always exact repeats. Identical values can stand only once. “Also recorded” adds a separate entry of the source.

What all share (type): cell-based
One data set concerns the target T1, rat PPARα (Rattus norvegicus, UniProt P37230).
T1 sequence (P37230 1-468): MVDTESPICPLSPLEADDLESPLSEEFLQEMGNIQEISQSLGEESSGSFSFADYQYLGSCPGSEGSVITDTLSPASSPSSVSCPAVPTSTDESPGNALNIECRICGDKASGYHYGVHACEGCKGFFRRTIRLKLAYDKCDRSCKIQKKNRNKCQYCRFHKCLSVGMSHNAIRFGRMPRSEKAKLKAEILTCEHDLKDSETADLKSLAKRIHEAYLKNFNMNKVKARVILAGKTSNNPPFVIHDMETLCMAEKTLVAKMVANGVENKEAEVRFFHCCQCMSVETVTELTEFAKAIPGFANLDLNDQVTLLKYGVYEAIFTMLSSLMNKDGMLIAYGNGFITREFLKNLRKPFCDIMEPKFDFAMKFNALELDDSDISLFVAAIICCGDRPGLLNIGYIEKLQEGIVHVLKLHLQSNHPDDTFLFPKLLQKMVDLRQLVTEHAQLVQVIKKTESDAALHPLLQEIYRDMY
Put plainly: Rat PPARα reporter gene assay in COS-1 cells. The note with it: for Agonistic activity REC20 PPARα: concentration showing 20% of the agonistic activity of 30 μM BZF, ±SD; for PPARα agonistic activity (in words): up to 30 μM.

Data set [1] has as its target T2, rat PXR (Rattus norvegicus, UniProt Q9R1A7).
T2 sequence (Q9R1A7 1-431): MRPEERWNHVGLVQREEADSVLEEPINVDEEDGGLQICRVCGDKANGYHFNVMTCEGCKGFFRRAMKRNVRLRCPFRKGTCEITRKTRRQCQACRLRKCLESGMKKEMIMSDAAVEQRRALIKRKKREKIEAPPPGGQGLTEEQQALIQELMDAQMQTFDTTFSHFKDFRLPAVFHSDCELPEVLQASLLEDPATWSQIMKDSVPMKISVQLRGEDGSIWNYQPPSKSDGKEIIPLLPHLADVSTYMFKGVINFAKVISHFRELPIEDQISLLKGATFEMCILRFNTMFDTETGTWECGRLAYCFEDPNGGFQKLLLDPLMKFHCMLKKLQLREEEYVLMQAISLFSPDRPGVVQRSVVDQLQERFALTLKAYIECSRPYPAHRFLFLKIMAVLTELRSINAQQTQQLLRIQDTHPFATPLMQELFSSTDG
Put plainly: Rat PXR reporter gene assay in COS-1 cells. As to conditions: for Agonistic activity REC20 PXR: concentration showing 20% of the agonistic activity of 1 μM PCN, ±SD; for PXR agonistic activity (in words): up to 30 μM. An outline of the steps:
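COS-1 cells (1×10^4/well) co-transfected with rat PXR expression, reporter and Renilla control plasmids via jetPEI. After 24 h, test compound or 0.1% DMSO added in serum-free D-MEM for 24 h. Dual-luciferase read-out, firefly normalized to Renilla, fold vs vehicle. REC20: concentration reaching 20% of 1 μM PCN activity. Mean ± SD, ≥3 experiments in duplicate; Dunnett's test.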
In general terms: A reporter such as luciferase makes a cellular process visible.

Another data set deals with T3, rat CAR (Rattus norvegicus, UniProt Q9QUS1).
T3 sequence (Q9QUS1 1-358): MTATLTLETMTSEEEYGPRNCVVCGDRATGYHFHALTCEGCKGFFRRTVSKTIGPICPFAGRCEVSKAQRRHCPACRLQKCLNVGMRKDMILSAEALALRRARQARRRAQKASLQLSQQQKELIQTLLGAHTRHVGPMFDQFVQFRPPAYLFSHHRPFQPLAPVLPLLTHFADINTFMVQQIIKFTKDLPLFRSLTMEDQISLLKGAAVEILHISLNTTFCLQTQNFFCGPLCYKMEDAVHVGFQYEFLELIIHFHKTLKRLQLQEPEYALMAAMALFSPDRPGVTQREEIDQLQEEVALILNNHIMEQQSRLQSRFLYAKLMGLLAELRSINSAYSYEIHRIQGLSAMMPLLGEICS
Put plainly: Rat CAR reporter gene assay in COS-1 cells. The note with it: for Agonistic activity REC20 CAR: concentration showing 20% of the agonistic activity of 30 μM artemisinin; for Agonistic activity REC20 CAR / Inverse agonistic activity RIC20 CAR: ±SD; for Inverse agonistic activity RIC20 CAR: concentration showing 80% of the activity of the vehicle control; for CAR agonistic activity (in words) / CAR inverse agonistic activity (in words): up to 30 μM.

Data set [2] concerns the target T2, rat PXR. As to conditions: microsomes of PB- and MC-treated rats, NADPH, vs boiled microsomes. The gist of the method: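 Test compound (1 μmol) incubated 30 min at 37 °C in 0.1 M K,Na-phosphate pH 7.4. Mix held an NADPH-generating system and liver microsomes (60 mg protein) from male SD rats given PB 80 mg/kg i.p. plus MC 25 mg/kg p.o. daily for 3 d. Boiled microsomes were the control. Ethyl acetate extract went into DMSO and onto transfected COS-1 cells for 24 h. Normalized firefly/Renilla fold vs vehicle; n=3, t-test.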

On to `CC(C)(Oc1ccc(CCNC(=O)c2ccc(Cl)cc2)cc1)C(=O)O` [BZF, bezafibrate, reference compound], for which the “PPARα luciferase activity, fold” value at rat PPARα (30 μM) worked out at 2.4 fold. On rat PPARα, the “Agonistic activity REC20 PPARα” value was 3.68 ± 0.0944 µM.

As for `O=C(O)c1cccc(Oc2ccccc2)c1` [PBAcid, 3-phenoxybenzoic acid], at rat PXR [1], the “Agonistic activity REC20 PXR” value was “- ^c (No effect (REC20 > 30 μM))” and the “PXR agonistic activity (in words)” value was “inactive”. Further, at rat CAR, the “Agonistic activity REC20 CAR” value was “- ^c (No effect (REC20 > 30 μM))”, the “Inverse agonistic activity RIC20 CAR” value is on record as “- ^c (No effect (REC20 > 30 μM))”, the “CAR agonistic activity (in words)” value is “did not show CAR agonistic or inverse agonistic activity” and the “CAR inverse agonistic activity (in words)” value is “did not show CAR agonistic or inverse agonistic activity”. For the same compound, at rat PPARα, the “Agonistic activity REC20 PPARα” value is 26.8 µM and 26.8 ± 21.3 µM; the “PPARα agonistic activity (in words)” value is reported as “dose-dependent agonistic activity; also recorded: more active PPARα agonists than the parent compounds”.

Regarding `OCc1cccc(Oc2ccccc2)c1` [PBAlc, 3-phenoxybenzyl alcohol], at rat PXR [1], the “Agonistic activity REC20 PXR” value is recorded as “- ^c (No effect (REC20 > 30 μM))” and the “PXR agonistic activity (in words)” value was “weak PXR agonistic activity”. On rat CAR, the “Agonistic activity REC20 CAR” value is reported as “- ^c (No effect (REC20 > 30 μM))”, the “Inverse agonistic activity RIC20 CAR” value was “- ^c (No effect (REC20 > 30 μM))”, the “CAR agonistic activity (in words)” value was “did not show CAR agonistic or inverse agonistic activity” and the “CAR inverse agonistic activity (in words)” value is listed as “did not show CAR agonistic or inverse agonistic activity”. For the same compound, the “Agonistic activity REC20 PPARα” value at rat PPARα was “- ^c (No effect (REC20 > 30 μM))”.

Turning to `O=Cc1cccc(Oc2ccccc2)c1` [PBAld, 3-phenoxybenzaldehyde], on rat PXR [1], the “Agonistic activity REC20 PXR” value is “- ^c (No effect (REC20 > 30 μM))” and the “PXR agonistic activity (in words)” value was “inactive”. Further, at rat CAR, the “Agonistic activity REC20 CAR” value is recorded as “- ^c (No effect (REC20 > 30 μM))”, the “Inverse agonistic activity RIC20 CAR” value is listed as “- ^c (No effect (REC20 > 30 μM))”, the “CAR agonistic activity (in words)” value was “did not show CAR agonistic or inverse agonistic activity” and the “CAR inverse agonistic activity (in words)” value is listed as “did not show CAR agonistic or inverse agonistic activity”. Also, on rat PPARα, the “Agonistic activity REC20 PPARα” value is “- ^c (No effect (REC20 > 30 μM))” and the “PPARα agonistic activity (in words)” value is “weak activity; also recorded: more active PPARα agonists than the parent compounds”.

Consider `CC(=O)[C@H]1[C@H](C#N)C[C@H]2[C@@H]3CC=C4C[C@@H](O)CC[C@]4(C)[C@H]3CC[C@@]21C` [PCN, 5-Pregnen-3β-ol-20-one-16α-carbonitrile, reference compound], for which the “PXR luciferase activity, fold compared to DMSO-treated cells” value at rat PXR [1] (1 μM) is reported as 3.2 fold. Also, the “Agonistic activity REC20 PXR” value at rat PXR [1] worked out at 0.0887 ± 0.0118 µM.

For `C=CCC1=C(C)C(OC(=O)C2C(C=C(C)C)C2(C)C)CC1=O` (centres unmarked) [allethrin], the “PXR activity, fold compared with the control” value (“PXR activity, fold” below) on rat PXR [1] (1 μM or lower) is “about 2 fold”; on rat PXR [1] (concentration range 1–30 μM), “about 3 fold”. On rat PXR [1], the “Agonistic activity REC20 PXR” value was 0.668 ± 0.129 µM. Besides, the “Agonistic activity REC20 CAR” value on rat CAR is listed as “- ^c (No effect (REC20 > 30 μM))”. The “Inverse agonistic activity RIC20 CAR” value at rat CAR was “- ^c (No effect (REC20 > 30 μM))”. Also, on rat PPARα, the “Agonistic activity REC20 PPARα” value was “- ^c (No effect (REC20 > 30 μM))”. Further, the “Change of PXR activity upon incubation with rat liver microsomes” value (shortened to “Change of PXR activity upon incubation”) at rat PXR [2] is on record as “slightly decreased”.

On to `C[C@@H]1CC[C@H]2[C@@H](C)C(=O)O[C@@H]3O[C@@]4(C)CC[C@@H]1[C@]32OO4` [artemisinin, reference compound], for which the “CAR luciferase activity, fold” value on rat CAR (30 μM) amounted to 1.9 fold. For the same compound, the “Agonistic activity REC20 CAR” value at rat CAR was 2.53 ± 4.02 µM.

Regarding `CC(C)=C[C@@H]1[C@@H](C(=O)OCc2coc(Cc3ccccc3)c2)C1(C)C` [bioresmethrin], at rat PXR [1], the “Agonistic activity REC20 PXR” value was determined as 1.92 ± 0.724 µM and the “PXR agonistic activity (in words)” value is reported as “relatively weak activities”. In addition, on rat CAR, the “Agonistic activity REC20 CAR” value is “- ^c (No effect (REC20 > 30 μM))”, the “Inverse agonistic activity RIC20 CAR” value is reported as “- ^c (No effect (REC20 > 30 μM))” and the “CAR inverse agonistic activity (in words)” value is listed as “showed CAR inverse agonistic activity”. Besides, at rat PPARα, the “Agonistic activity REC20 PPARα” value is recorded as “- ^c (No effect (REC20 > 30 μM))”. Also, the “Change of PXR activity upon incubation” value at rat PXR [2] is “slightly decreased”.

Turning to `CC1(C)[C@H](C(=O)OCc2cccc(Oc3ccccc3)c2)[C@@H]1C=C(Cl)Cl` [cis-permethrin], the “PXR activity, fold” value at rat PXR [1] (concentration range 1–30 μM) is “about 3 fold”. Besides, the “Agonistic activity REC20 PXR” value on rat PXR [1] was 0.329 ± 0.0472 µM. Further, at rat CAR, the “Agonistic activity REC20 CAR” value is reported as “- ^c (No effect (REC20 > 30 μM))”, the “Inverse agonistic activity RIC20 CAR” value is given as “- ^c (No effect (REC20 > 30 μM))” and the “CAR agonistic activity (in words)” value is listed as “showed CAR agonistic activity at higher concentrations; also recorded: weak CAR agonistic activity”. Besides, the “Agonistic activity REC20 PPARα” value at rat PPARα is “- ^c (No effect (REC20 > 30 μM))”. The “Change of PXR activity upon incubation” value at rat PXR [2] is on record as “decreased”.

For `CC1(C)[C@H](C(=O)O[C@H](C#N)c2cccc(Oc3ccccc3)c2)[C@@H]1C=C(Br)Br` [deltamethrin], the “Agonistic activity REC20 PXR” value at rat PXR [1] was determined as 0.156 ± 0.0216 µM. Besides, at rat PPARα, the “Agonistic activity REC20 PPARα” value is recorded as “- ^c (No effect (REC20 > 30 μM))”. For the same compound, the “Change of PXR activity upon incubation” value at rat PXR [2] is “decreased”.

Consider `CC(C)=CC1C(C(=O)OCc2cccc(Oc3ccccc3)c2)C1(C)C` (centres unmarked) [phenothrin], for which, at rat PXR [1], the “Agonistic activity REC20 PXR” value stood at 3.89 ± 1.03 µM and the “PXR agonistic activity (in words)” value is “relatively weak activities”. On rat CAR, the “Agonistic activity REC20 CAR” value is “- ^c (No effect (REC20 > 30 μM))”, the “Inverse agonistic activity RIC20 CAR” value is reported as “- ^c (No effect (REC20 > 30 μM))” and the “CAR inverse agonistic activity (in words)” value was “showed CAR inverse agonistic activity”. For the same compound, on rat PPARα, the “Agonistic activity REC20 PPARα” value was “- ^c (No effect (REC20 > 30 μM))”. For the same compound, on rat PXR [2], the “Change of PXR activity upon incubation” value is “to the control level; also recorded: significantly decreased”.

Regarding `CC1(C)[C@H](C=C(Cl)Cl)[C@H]1C(=O)OCc1cccc(Oc2ccccc2)c1` [trans-permethrin], the “PXR activity, fold” value on rat PXR [1] (1 μM or lower) is given as “about 2 fold”. For the same compound, on rat PXR [1] (concentration range 1–30 μM), the “PXR activity, fold” value was “about 3 fold”. Besides, on rat PXR [1], the “Agonistic activity REC20 PXR” value is 0.674 ± 0.0526 µM. In addition, at rat CAR, the “Agonistic activity REC20 CAR” value is 4.19 µM and 4.19 ± 3.26 µM; the “Inverse agonistic activity RIC20 CAR” value was “- ^c (No effect (REC20 > 30 μM))”; the “CAR agonistic activity (in words)” value is given as “showed CAR agonistic activity at higher concentrations; also recorded: weak CAR agonistic activity”. In addition, the “Agonistic activity REC20 PPARα” value on rat PPARα is listed as “- ^c (No effect (REC20 > 30 μM))”. Also, the “Change of PXR activity upon incubation” value on rat PXR [2] was “decreased”.
